Measured values as given in ChEMBL document CHEMBL1158535, “Thiazole, oxadiazole, and carboxamide derivatives of artemisinin are highly selective and potent inhibitors of Toxoplasma gondii” (J Med Chem, 2010).
The source made the active and inactive calls. No cut-off for these calls is given here.

Assays:
Toxoplasma gondii [1] = experiment: Antiparasitic activity against Toxoplasma gondii 2F infected in HFF cells assessed as inhibition of parasite replication at 10 uM; format: functional, organism-based
How it was run: (§1)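 HFF monolayers inoculated with tachyzoites, 2 h at 37°C/5% CO2, then compound (1, 5 or 10 μM) or DMSO added. Replication 24-26 h, then fixed, permeabilized, immunolabeled anti-p30 with DAPI. Parasites per vacuole (1, 2, 4, 8+) counted by eye in 10 random fields; reported as modal number/doublings.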

[2] = Cytotoxicity against HFF after 5 days by CellTiter 96 Aqueous One Solution assay; settings: human, HFF cells; read-out: TD50
Toxoplasma gondii [3] = experiment: Antiparasitic activity against Toxoplasma gondii 2F infected in HFF cells assessed as inhibition of parasite replication at 1 uM; format: functional, organism-based; how it was run: as §1
Toxoplasma gondii [4] = experiment: Antiparasitic activity against Toxoplasma gondii 2F infected in HFF cells assessed as inhibition of parasite replication at 5 uM; format: functional, organism-based; how it was run: as §1
Toxoplasma gondii [5] = experiment: Antiparasitic activity against Toxoplasma gondii 2F infected in HFF cells assessed as beta galactosidase activity after 5 days; format: functional, organism-based; settings: 120 h
How it was run: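 HFF monolayers infected with β-galactosidase-expressing T. gondii 2F tachyzoites; compounds from final 320 μM serially diluted 0.5 log10, drug-free parasite control. After 4 days at 37°C/5% CO2, CPRG substrate added and incubated 1 more day. Absorbance 570-650 nm relative to parasite control. IC50 calculated; at least three independent experiments.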

[6] = Therapeutic index, ratio of TD50 for HFF cells to IC50 for Toxoplasma gondii F2; format: cell-based; settings: human, read-out: TI

| Compound | Activity (Toxoplasma gondii [1]) | CC50 at 120 h [2] [nM] | Activity (Toxoplasma gondii [3]) | Activity (Toxoplasma gondii [4]) | IC50 (Toxoplasma gondii [5]) [nM] | selectivity ratio [6] |
| --- | --- | --- | --- | --- | --- | --- |
| CC1=C(c2nc(C)cs2)O[C@@H]2O[C@@]3(C)CC[C@H]4[C@H](C)CC[C@@H]1[C@@]24OO3 | Active | ≥ 320000 | Active | Active | 400 | 1410 |
| CC1=C(c2nc(-c3ccc(C)cc3)cs2)O[C@@H]2O[C@@]3(C)CC[C@H]4[C@H](C)CC[C@@H]1[C@@]24OO3 | – | ≥ 320000 | – | – | 350 | 1610 |
| CC1=C(c2nc(-c3ccccc3)no2)O[C@@H]2O[C@@]3(C)CC[C@H]4[C@H](C)CC[C@@H]1[C@@]24OO3 | Active | 141000 | Active | Active | 440 | 320 |
| CC1=C(C(=O)NCc2ccc(C)cc2)O[C@@H]2O[C@@]3(C)CC[C@H]4[C@H](C)CC[C@@H]1[C@@]24OO3 | – | 169000 | – | – | 510 | 331 |
| CC1=C(c2nc(C3CCCCC3)cs2)O[C@@H]2O[C@@]3(C)CC[C@H]4[C@H](C)CC[C@@H]1[C@@]24OO3 | – | 1800 | – | – | 590 | 3 |
| COc1cc(Cc2cnc(N)nc2N)cc(OC)c1OC [TRIMETHOPRIM] | – | ≥ 320000 | – | – | 46000 | 12 |
| CC1=C(C(=O)NCc2cc(Br)cc(Br)c2)O[C@@H]2O[C@@]3(C)CC[C@H]4[C@H](C)CC[C@@H]1[C@@]24OO3 | – | ≥ 320000 | – | – | 810 | 694 |
| CC1=C(c2nc(-c3ccc(S(C)(=O)=O)cc3)cs2)O[C@@H]2O[C@@]3(C)CC[C@H]4[C@H](C)CC[C@@H]1[C@@]24OO3 | – | ≥ 320000 | – | – | 420 | 1340 |
| CC1=C(c2nccs2)O[C@@H]2O[C@@]3(C)CC[C@H]4[C@H](C)CC[C@@H]1[C@@]24OO3 | – | ≥ 320000 | – | – | 1100 | 511 |
| CSc1ccc(-c2csc(C3=C(C)[C@@H]4CC[C@@H](C)[C@@H]5CC[C@@]6(C)OO[C@@]45[C@H](O3)O6)n2)cc1 | – | ≥ 320000 | – | – | 400 | 1410 |
| CC1=C(C(=O)NCc2ccc(F)cc2)O[C@@H]2O[C@@]3(C)CC[C@H]4[C@H](C)CC[C@@H]1[C@@]24OO3 | – | 72000 | – | – | 470 | 153 |
| C[C@@H]1CC[C@H]2[C@@H](C)C(=O)O[C@@H]3O[C@@]4(C)CC[C@@H]1[C@]32OO4 [ARTEMISININ] | – | ≥ 320000 | – | – | 640 | 879 |
| CC1=C(c2nc(C)no2)O[C@@H]2O[C@@]3(C)CC[C@H]4[C@H](C)CC[C@@H]1[C@@]24OO3 | – | ≥ 320000 | – | – | 840 | 669 |
| CNC(=O)C1=C(C)[C@@H]2CC[C@@H](C)[C@@H]3CC[C@@]4(C)OO[C@@]23[C@H](O1)O4 | – | ≥ 320000 | – | – | 15000 | 37 |
| CCc1csc(C2=C(C)[C@@H]3CC[C@@H](C)[C@@H]4CC[C@@]5(C)OO[C@@]34[C@H](O2)O5)n1 | – | ≥ 320000 | – | – | 400 | 1410 |
| CC1=C(C(=O)NCc2cc(F)cc(F)c2)O[C@@H]2O[C@@]3(C)CC[C@H]4[C@H](C)CC[C@@H]1[C@@]24OO3 | – | ≥ 320000 | – | – | 360 | 1560 |
| CCN(CC)C(=O)C1=C(C)[C@@H]2CC[C@@H](C)[C@@H]3CC[C@@]4(C)OO[C@@]23[C@H](O1)O4 | – | 23000 | – | – | 11000 | 2.1 |
| CC1=C(c2nc(-c3ccccc3)cs2)O[C@@H]2O[C@@]3(C)CC[C@H]4[C@H](C)CC[C@@H]1[C@@]24OO3 | Active | ≥ 320000 | Active | Active | 340 | 1650 |
| CC1=C(C(=O)NCc2ccc(C(F)(F)F)cc2)O[C@@H]2O[C@@]3(C)CC[C@H]4[C@H](C)CC[C@@H]1[C@@]24OO3 | – | ≥ 320000 | – | – | 340 | 1650 |
| CC1=C(c2nc(C)c(C)s2)O[C@@H]2O[C@@]3(C)CC[C@H]4[C@H](C)CC[C@@H]1[C@@]24OO3 | Active | 38000 | Active | Active | 160 | 240 |
| CC1=C(C(=O)NCc2ccc(F)c(F)c2)O[C@@H]2O[C@@]3(C)CC[C@H]4[C@H](C)CC[C@@H]1[C@@]24OO3 | – | 78000 | – | – | 470 | 166 |
| CCNC(=O)C1=C(C)[C@@H]2CC[C@@H](C)[C@@H]3CC[C@@]4(C)OO[C@@]23[C@H](O1)O4 | – | 259000 | – | – | 6800 | 38 |
| CO[C@H]1O[C@@H]2O[C@@]3(C)CC[C@H]4[C@H](C)CC[C@@H]([C@H]1C)[C@@]24OO3 [ARTEMETHER] | – | ≥ 320000 | – | – | 310 | 1810 |
| COc1ccc(-c2csc(C3=C(C)[C@@H]4CC[C@@H](C)[C@@H]5CC[C@@]6(C)OO[C@@]45[C@H](O3)O6)n2)cc1 | – | 19000 | – | – | 750 | 25 |
| CC1=C(c2ncc(C)s2)O[C@@H]2O[C@@]3(C)CC[C@H]4[C@H](C)CC[C@@H]1[C@@]24OO3 | Active | ≥ 320000 | Active | Active | 370 | 1520 |
| CC1=C(c2nc(C(C)(C)C)cs2)O[C@@H]2O[C@@]3(C)CC[C@H]4[C@H](C)CC[C@@H]1[C@@]24OO3 | Active | ≥ 320000 | Active | Active | 250 | 2250 |
| CC1=C(C(=O)NCc2ccccc2)O[C@@H]2O[C@@]3(C)CC[C@H]4[C@H](C)CC[C@@H]1[C@@]24OO3 | – | ≥ 320000 | – | – | 670 | 839 |
